Measured values from ChEMBL document CHEMBL4152227, “Targeting mitochondria: Esters of rhodamine B with triterpenoids are mitocanic triggers of apoptosis” (Eur J Med Chem, 2018).
Calls of active or inactive are those of the source.

How the values were obtained:
[1] = system: FaDu; test: Cytotoxicity against human FADU cells after 96 hrs by SRB assay; format: functional, cell-based
Procedure, shortened: (§1)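 Sulforhodamine B colorimetric assay after 96 h of treatment. EC50 values in µM are averaged from three independent experiments, each run in triplicate, with a 95% confidence interval. The assay cut-off is 30 µM.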

[2] = system: A2780; test: Cytotoxicity against human A2780 cells after 96 hrs by SRB assay; format: functional, cell-based; conditions: A2780, 96 h; procedure, shortened: as §1
[3] = system: HT-29; test: Cytotoxicity against human HT-29 cells after 96 hrs by SRB assay; format: functional, cell-based; conditions: HT-29, 96 h; procedure, shortened: as §1
[4] = system: MCF7; test: Cytotoxicity against human MCF7 cells after 96 hrs by SRB assay; format: functional, cell-based; conditions: MCF7, 96 h; procedure, shortened: as §1
[5] = system: NIH3T3; test: Cytotoxicity against mouse NIH/3T3 cells after 96 hrs by SRB assay; format: cell-based; conditions: NIH3T3, 96 h; procedure, shortened: as §1
[6] = system: SW-1736; test: Cytotoxicity against human SW1736 cells after 96 hrs by SRB assay; format: functional, cell-based; conditions: SW-1736, 96 h; procedure, shortened: as §1
[7] = Drug uptake in nucleus of human A2780 cells at 200 nM after 24 hrs by rhodamine 123 staining based fluorescence microscopy; format: ADME, subcellular; conditions: a2780, 24 h, 0.2 µM
Procedure, shortened: (§2)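 A2780 ovarian carcinoma cells were incubated 24 h with 200 nM compound, then double-stained with rhodamine 123 (mitochondria, green) and Hoechst 33342 (nuclei). Fluorescence microscopy localized the compound's own red fluorescence by overlay with the rhodamine 123 and Hoechst channels. Bright-field images were also taken.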

[8] = Drug uptake in mitochondria of human A2780 cells at 200 nM after 24 hrs by rhodamine 123 staining based fluorescence microscopy; format: ADME; conditions: a2780, 24 h, 0.2 µM; procedure, shortened: as §2
[9] = system: A2780; test: Induction of apoptosis in human A2780 cells assessed as crescent-shaped nuclei at 200 nM after 24 hrs by Hoechst 33342 staining based fluorescence microscopy; format: functional, cell-based
[10] = system: A2780; test: Induction of apoptosis in human A2780 cells assessed as incipient membrane blebbing at 200 nM after 24 hrs; format: functional, cell-based

| Drug uptake [7] | Drug uptake [8] | SMILES | EC50 [1] | EC50 [2] | EC50 [3] | EC50 [4] | EC50 [5] | EC50 [6] | Activity [9] | Activity [10] |
| --- | --- | --- | --- | --- | --- | --- | --- | --- | --- | --- |
|  |  | CCN(CC)c1ccc2c(-c3ccccc3C(=O)O[C@H]3CC[C@]4(C)[C@H]5CC=C6[C@@H]7[C@@H](C)[C@H](C)CC[C@]7(C(=O)OCc7ccccc7)CC[C@@]6(C)[C@]5(C)CC[C@H]4C3(C)C)c3ccc(=[N+](CC)CC)cc-3oc2c1 | 15.8 µM | 10.1 µM | 11.4 µM | 13.8 µM | 15.4 µM | 12.7 µM |  |  |
|  |  | CCN(CC)c1ccc2c(-c3ccccc3C(=O)O[C@H]3CC[C@]4(C)[C@H]5CC=C6[C@@H]7CC(C)(C)CC[C@]7(C(=O)NCc7ccccc7)CC[C@@]6(C)[C@]5(C)CC[C@H]4C3(C)C)c3ccc(=[N+](CC)CC)cc-3oc2c1 | 0.5 µM | 0.32 µM | 0.46 µM | 0.36 µM | 0.4 µM | 0.27 µM |  |  |
|  |  | CCN(CC)c1ccc2c(-c3ccccc3C(=O)O[C@H]3CC[C@]4(C)[C@H]5CC=C6[C@@H]7[C@@H](C)[C@H](C)CC[C@]7(C(=O)OC)CC[C@@]6(C)[C@]5(C)CC[C@H]4C3(C)C)c3ccc(=[N+](CC)CC)cc-3oc2c1 | 1.96 µM | 1.75 µM | 1.85 µM | 1.83 µM | 1.84 µM | 1.72 µM |  |  |
|  |  | CCN(CC)c1ccc2c(-c3ccccc3C(=O)O[C@H]3CC[C@]4(C)[C@H]5C(=O)C=C6[C@@H]7C[C@@](C)(C(=O)OC)CC[C@]7(C)CC[C@@]6(C)[C@]5(C)CC[C@H]4C3(C)C)c3ccc(=[N+](CC)CC)cc-3oc2c1 | 0.19 µM | 0.08 µM | 0.15 µM | 0.18 µM | 0.2 µM | 0.15 µM |  |  |
|  |  | CCN(CC)c1ccc2c(-c3ccccc3C(=O)O[C@H]3CC[C@]4(C)[C@H]5C(=O)C=C6[C@@H]7C[C@@](C)(C(=O)OCc8ccccc8)CC[C@]7(C)CC[C@@]6(C)[C@]5(C)CC[C@H]4C3(C)C)c3ccc(=[N+](CC)CC)cc-3oc2c1 | 1.54 µM | 0.9 µM | 1.42 µM | 1.47 µM | 1.28 µM | 1.13 µM |  |  |
| Not Active | Active | CCN(CC)c1ccc2c(-c3ccccc3C(=O)O[C@H]3CC[C@]4(C)[C@H]5C(=O)C=C6[C@@H]7C[C@@](C)(C(=O)NCc8ccccc8)CC[C@]7(C)CC[C@@]6(C)[C@]5(C)CC[C@H]4C3(C)C)c3ccc(=[N+](CC)CC)cc-3oc2c1.[Cl-] | 0.06 µM | 0.02 µM | 0.06 µM | 0.04 µM | 0.08 µM | 0.04 µM | Active | Active |
|  |  | CCN(CC)c1ccc2c(-c3ccccc3C(=O)O[C@H]3CC[C@]4(C)[C@H]5CC=C6[C@@H]7CC(C)(C)CC[C@]7(C(=O)OC)CC[C@@]6(C)[C@]5(C)CC[C@H]4C3(C)C)c3ccc(=[N+](CC)CC)cc-3oc2c1 | 1.99 µM | 1.14 µM | 2.75 µM | 2.31 µM | 2.63 µM | 1.76 µM |  |  |
|  |  | CCN(CC)c1ccc2c(-c3ccccc3C(=O)O[C@H]3CC[C@]4(C)[C@H]5CC=C6[C@@H]7CC(C)(C)CC[C@]7(C(=O)OCc7ccccc7)CC[C@@]6(C)[C@]5(C)CC[C@H]4C3(C)C)c3ccc(=[N+](CC)CC)cc-3oc2c1 | 9.12 µM | 3.35 µM | 8.9 µM | 9.4 µM | 11.2 µM | 9.05 µM |  |  |
|  |  | CCN(CC)c1ccc2c(-c3ccccc3C(=O)O[C@H]3CC[C@]4(C)[C@H]5CC=C6[C@@H]7[C@@H](C)[C@H](C)CC[C@]7(C(=O)NCc7ccccc7)CC[C@@]6(C)[C@]5(C)CC[C@H]4C3(C)C)c3ccc(=[N+](CC)CC)cc-3oc2c1 | 0.44 µM | 0.34 µM | 0.45 µM | 0.3 µM | 0.37 µM | 0.24 µM |  |  |
|  |  | C=C(C)[C@@H]1CC[C@]2(C(=O)NCc3ccccc3)CC[C@]3(C)[C@H](CC[C@@H]4[C@@]5(C)CC[C@H](OC(=O)c6ccccc6-c6c7ccc(=[N+](CC)CC)cc-7oc7cc(N(CC)CC)ccc67)C(C)(C)[C@@H]5CC[C@]43C)[C@H]12 | 0.54 µM | 0.31 µM | 0.53 µM | 0.47 µM | 0.54 µM | 0.45 µM |  |  |
|  |  | C=C(C)[C@@H]1CC[C@]2(C(=O)OCc3ccccc3)CC[C@]3(C)[C@H](CC[C@@H]4[C@@]5(C)CC[C@H](OC(=O)c6ccccc6-c6c7ccc(=[N+](CC)CC)cc-7oc7cc(N(CC)CC)ccc67)C(C)(C)[C@@H]5CC[C@]43C)[C@H]12 | 7.59 µM | 3.36 µM | 5.33 µM | 5.05 µM | 8.04 µM | 6.43 µM |  |  |
|  |  | C=C(C)[C@@H]1CC[C@]2(C(=O)OC)CC[C@]3(C)[C@H](CC[C@@H]4[C@@]5(C)CC[C@H](OC(=O)c6ccccc6-c6c7ccc(=[N+](CC)CC)cc-7oc7cc(N(CC)CC)ccc67)C(C)(C)[C@@H]5CC[C@]43C)[C@H]12 | 1.29 µM | 0.42 µM | 0.61 µM | 0.81 µM | 1.77 µM | 0.74 µM |  |  |
